Results as given in ChEMBL document CHEMBL1128223 (J Med Chem, 1995).

Legend:
Mus musculus [1] = test: The body weight loss was measured in mice in vivo by using the HT-29 Human colon Xenograft model at a dose of 5 mg/kg; type: functional
How it was run: (§1)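 HT29 subcutaneous flank xenografts in female nu/nu mice, 6 per group. Compound in 0.1 M acetate buffer pH 5, 0.2 mL s.c., twice weekly for 5 weeks. Body weight monitored twice weekly. Value is group mean body weight loss, with ≥30% loss considered lethal. Dose ceiling set beforehand by dose-ranging in naive mice on the same schedule.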

Mus musculus [2] = test: The no. of deaths of mice(infected with HT-29 cells) was reported at a dose of 7 mg/kg; type: functional
How it was run: (§2)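 HT29 s.c. xenografts in female nu/nu mice, 6 per group. Compound given s.c. in 0.1 M sodium acetate pH 5, twice weekly for 5 weeks. Body weights monitored; mean body weight loss and deaths recorded per dose group. Dose range included the highest dose from a dose-ranging study in naive mice, in which ≥30% weight loss was considered lethal.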

Mus musculus [3] = test: (§3) The no. of deaths of mice(infected with HT-29 cells) was reported at a dose of 9 mg/kg; type: ADME, organism-based; set-up: dose 9 mg/kg; settings: in vivo; how it was run: as §2
Mus musculus [4] = test: The no. of deaths of mice(infected with HT-29 cells) was reported at a dose of 5 mg/kg; type: functional; how it was run: as §2
SK-VLB = test: Cytotoxicity was determined in vitro in SKVLB cells(ovarian with upregulated MDRp-glycoprotein) of human tumor cell lines by using MTT assay; type: functional, cell-based
How it was run: (§4)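 MTT microculture tetrazolium assay. Cells grown in α-MEM with 15% heat-inactivated FBS, glutamine, pyruvate, insulin and nonessential amino acids at 37 °C, 5% CO2. Seeded at 1500–4000 cells/well and allowed to adhere overnight. Exposed to compound for 48 h, then fresh medium for 48 h, quadruplicate per concentration. MTT 4 h, dye extracted in DMSO, A570 read. IC50 (50% cell kill) from four-parameter logistic fit.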

Mus musculus [5] = test: The body weight loss was measured in mice in vivo by using the HT-29 Human colon Xenograft model at a dose of 9 mg/kg; type: functional; how it was run: as §1
Mus musculus [6] = test: In vivo efficacy of tumor growth ratio(T/B) of compound was calculated by using the HT-29 Human colon Xenograft model in mice at a dose of 5 mg/kg; type: functional
How it was run: (§5)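 Female nu/nu mice (18–24 g) given 10^6 HT29 cells subcutaneously in the left axillary flank. Grouped at 6 per dose with matched body weight and palpable tumor of about 150 mm². Compound in 0.1 M sodium acetate pH 5, 0.2 mL s.c., twice weekly for 5 weeks. Volume = length × width²/2 by calipers. T/B = end-of-treatment mean volume divided by initial mean volume.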

Mus musculus [7] = test: In vivo efficacy of tumor growth ratio(T/B) of compound was calculated by using the HT-29 Human colon Xenograft model in mice at a dose of 9 mg/kg; type: functional; how it was run: as §5
Mus musculus [8] = test: The body weight loss was measured in mice in vivo by using the HT-29 Human colon Xenograft model at a dose of 7 mg/kg; type: functional; how it was run: as §1
HT-29 [9] = test: In vivo efficacy of tumor growth ratio(T/B) of compound was calculated by using the HT-29 Human colon Xenograft model in mice at a dose of 7 mg/kg; type: functional; how it was run: as §5
HT-29 [10] = test: Cytotoxicity was determined in vitro in HT-29 cells(colon) of human tumor cell lines by using MTT assay; type: functional, cell-based; how it was run: as §4
Mus musculus [11] = test: The body weight loss was measured in mice in vivo by using the HT-29 Human colon Xenograft model at a dose of 11 mg/kg; type: functional; how it was run: as §1
LOX IMVI = test: Cytotoxicity was determined in vitro in LOX cells (melanoma) of human tumor cell lines by using MTT assay; type: functional, cell-based
How it was run: (§6)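 Cells grown in α-MEM with 15% heat-inactivated FBS, 2 mM L-glutamine, 1 mM pyruvate, insulin and nonessential amino acids at 37 °C, 5% CO2. Seeded at 1500–4000 cells/well and allowed to adhere overnight. Exposed to compound for 48 h, then to fresh medium for 48 h, in quadruplicate per concentration. MTT for 4 h, dye extracted in DMSO, A570 read. IC50 (50% cell kill) from four-parameter logistic fit.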

SK-OV-3 = test: Cytotoxicity was determined in vitro in SK-OV-3 cells (ovarian) of human tumor cell lines by using MTT assay; type: functional, cell-based; how it was run: as §4
Mus musculus [12] = test: The no. of deaths of mice(infected with HT-29 cells) was reported at a dose of 11 mg/kg; type: functional; how it was run: as §2
Mus musculus [13] = test: In vivo efficacy of tumor growth ratio(T/B) of compound was calculated by using the HT-29 Human colon Xenograft model in mice at a dose of 11 mg/kg; type: functional; how it was run: as §5
T47D = test: Cytotoxicity was determined in vitro in T47D cells(breast) of human tumor cell lines by using MTT assay; type: functional, cell-based; how it was run: as §6
Mus musculus [14] = test: In vivo efficacy of tumor growth ratio(T/B) of compound was calculated by using the HT-29 Human colon Xenograft model in mice at a dose of 2 mg/kg; type: functional
How it was run: (§7)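 Female nu/nu mice, 10⁶ HT29 cells implanted subcutaneously in the flank. Groups of 6 started at about 150 mm2 palpable tumor. Compound in 0.1 M sodium acetate pH 5 given s.c. twice weekly for 5 weeks. Tumor volume from calipers as length × width²/2. T/B is mean volume at end of treatment divided by mean initial volume.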

Mus musculus [15] = test: The body weight loss was measured in mice in vivo by using the HT-29 Human colon Xenograft model at a dose of 2 mg/kg; type: functional; how it was run: as §2
Mus musculus [16] = test: The no. of deaths of mice(infected with HT-29 cells) was reported at a dose of 4 mg/kg; type: functional; how it was run: as §2
Mus musculus [17] = test: In vivo efficacy of tumor growth ratio(T/B) of compound was calculated by using the HT-29 Human colon Xenograft model in mice at a dose of 3 mg/kg; type: functional; how it was run: as §7
Mus musculus [18] = test: The body weight loss was measured in mice in vivo by using the HT-29 Human colon Xenograft model at a dose of 3 mg/kg; type: functional; how it was run: as §2
Mus musculus [19] = test: The no. of deaths of mice(infected with HT-29 cells) was reported at a dose of 1 mg/kg; type: functional; how it was run: as §2
Mus musculus [20] = test: The body weight loss was measured in mice in vivo by using the HT-29 Human colon Xenograft model at a dose of 4 mg/kg; type: functional; how it was run: as §2
Mus musculus [21] = test: The body weight loss was measured in mice in vivo by using the HT-29 Human colon Xenograft model at a dose of 1 mg/kg; type: functional; how it was run: as §2
Mus musculus [22] = test: In vivo efficacy of tumor growth ratio(T/B) of compound was calculated by using the HT-29 Human colon Xenograft model in mice at a dose of 4 mg/kg; type: functional; how it was run: as §7
Mus musculus [23] = test: The no. of deaths of mice(infected with HT-29 cells) was reported at a dose of 3 mg/kg; type: functional; how it was run: as §2
Mus musculus [24] = test: The no. of deaths of mice(infected with HT-29 cells) was reported at a dose of 2 mg/kg; type: functional; how it was run: as §2
Mus musculus [25] = test: In vivo efficacy of tumor growth ratio(T/B) of compound was calculated by using the HT-29 Human colon Xenograft model in mice at a dose of 1 mg/kg; type: functional; how it was run: as §7
[26] = MDR ratio as the ratio of IC50 value against SKVLB to that of SKOV3,; type: functional
Mus musculus [27] = test: The no. of deaths of mice(infected with HT-29 cells) was reported at a dose of 6 mg/kg; type: functional; how it was run: as §2
Mus musculus [28] = test: In vivo efficacy of tumor growth ratio(T/B) of compound was calculated by using the HT-29 Human colon Xenograft model in mice at a dose of 12 mg/kg; type: functional; how it was run: as §5
Mus musculus [29] = test: The no. of deaths of mice(infected with HT-29 cells) was reported at a dose of 12 mg/kg; type: ADME, organism-based; set-up: dose 12 mg/kg; settings: in vivo; how it was run: as §2
Mus musculus [30] = test: The body weight loss was measured in mice in vivo by using the HT-29 Human colon Xenograft model at a dose of 6 mg/kg; type: functional; how it was run: as §1
Mus musculus [31] = test: The body weight loss was measured in mice in vivo by using the HT-29 Human colon Xenograft model at a dose of 12 mg/kg; type: functional; how it was run: as §1
Mus musculus [32] = test: as §3; type: functional; how it was run: as §2
Mus musculus [33] = test: In vivo efficacy of tumor growth ratio(T/B) of compound was calculated by using the HT-29 Human colon Xenograft model in mice at a dose of 6 mg/kg; type: functional; how it was run: as §5

Row | SMILES | IC50 (SK-VLB) [nM] | BW loss (Mus musculus [5]) [%] | Efficacy (Mus musculus [7]) | IC50 (HT-29 [10]) [nM] | IC50 (LOX IMVI) [nM] | IC50 (SK-OV-3) [nM] | IC50 (T47D) [nM] | Efficacy (Mus musculus [17]) | BW loss (Mus musculus [18]) [%] | Deaths (Mus musculus [23]) | MDR ratio [26] | also measured
1 | CC[C@@]1(O)C(=O)OCc2c1cc1n(c2=O)Cc2cc3c(CN(C)C)c(O)ccc3nc2-1 [TOPOTECAN] | 149 | 17 | 4.3 | 25 | 5 | 44 | 104 | – | – | – | – | BW loss (Mus musculus [1]): 15%; Deaths (Mus musculus [2]): 0; Deaths (Mus musculus [3]): 2; Deaths (Mus musculus [4]): 0; Efficacy (Mus musculus [6]): 8.6; BW loss (Mus musculus [8]): 11%; Efficacy (HT-29 [9]): 7; BW loss (Mus musculus [11]): 23%; Deaths (Mus musculus [12]): 0; Efficacy (Mus musculus [13]): 2.9
2 | CC[C@@]1(O)C(=O)OCc2c1cc1n(c2=O)Cc2c-1nc1cc3c(cc1c2CN1CCN(C)CC1)OCO3.O=C(O)C(F)(F)F | 17 | – | – | 2 | 0.5 | 4 | 30 | 0.9 | 12 | 0 | – | Efficacy (Mus musculus [14]): 1.7; BW loss (Mus musculus [15]): 8%; Deaths (Mus musculus [16]): 0; Deaths (Mus musculus [19]): 0; BW loss (Mus musculus [20]): 20%; BW loss (Mus musculus [21]): 11%; Efficacy (Mus musculus [22]): 0.6; Deaths (Mus musculus [24]): 0; Efficacy (Mus musculus [25]): 6.4
3 | COc1cccc2c1C(=O)c1c(O)c3c(c(O)c1C2=O)C[C@@](O)(C(=O)CO)C[C@@H]3O[C@H]1C[C@H](N)[C@H](O)[C@H](C)O1 [DOXORUBICIN] | 5650 | – | – | 331 | 42 | 36 | 72 | – | – | – | 160 | –
4 | CC[C@@]1(O)C(=O)OCc2c1cc1n(c2=O)Cc2c-1nc1cc3c(cc1c2CN1CCN(C)CC1)OCCO3.O=C(O)C(F)(F)F | 102 | 7 | 0.8 | 6 | 1 | 16 | 38 | 5.5 | 8 | 0 | 6 | Deaths (Mus musculus [27]): 0; Efficacy (Mus musculus [28]): 0.4; Deaths (Mus musculus [29]): 2; BW loss (Mus musculus [30]): 5%; BW loss (Mus musculus [31]): 22%; Deaths (Mus musculus [32]): 0; Efficacy (Mus musculus [33]): 1.6
5 | CC[C@@]1(O)C(=O)OCc2c1cc1n(c2=O)Cc2c-1nc1cc3c(cc1c2CCl)OCCO3 | 8 | – | – | 13 | – | 4 | – | – | – | – | 2 | –
6 | CC[C@@]1(O)C(=O)OCc2c1cc1n(c2=O)Cc2cc3ccccc3nc2-1 [CAMPTOTHECIN] | 41 | – | – | 46 | 48 | 37 | 207 | – | – | – | – | –
